Results reported in ChEMBL document CHEMBL4118033, “Total Synthesis, Configuration Assignment, and Cytotoxic Activity Evaluation of Protulactone A” (J Nat Prod, 2017).
Calls of active or inactive are those of the source. No cut-off for these calls is given here.

Columns and labels:
Type in all cases: functional, cell-based
RXF 393 = experiment: Antiproliferative activity against human RXF393 cells at 10 uM incubated for 48 hrs by sulforhodamine B assay
How it was run: (§1)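 Run by the NCI Developmental Therapeutics Program (Division of Cancer Treatment and Diagnosis) as part of the NCI60 human tumour cell line panel screen. Each compound was tested at a single dose of 10 μM. Results are reported as one-dose mean graphs.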

ACHN = experiment: Antiproliferative activity against human ACHN cells at 10 uM incubated for 48 hrs by sulforhodamine B assay; how it was run: as §1
UO-31 = experiment: Antiproliferative activity against human UO31 cells at 10 uM incubated for 48 hrs by sulforhodamine B assay
How it was run: (§2)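 Run by the NCI Developmental Therapeutics Program (Division of Cancer Treatment and Diagnosis) as part of the NCI60 human tumour cell line panel. Each compound was tested in vitro at a single dose of 10 μM, and the data are reported as one-dose mean graphs across the panel.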

OVCAR-3 = experiment: Antiproliferative activity against human OVCAR3 cells at 10 uM incubated for 48 hrs by sulforhodamine B assay; how it was run: as §1
UACC-257 = experiment: Antiproliferative activity against human UACC257 cells at 10 uM incubated for 48 hrs by sulforhodamine B assay; how it was run: as §2
HL-60(TB) = experiment: Antiproliferative activity against human HL-60(TB) cells at 10 uM incubated for 48 hrs by sulforhodamine B assay
How it was run: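 Tested within the NCI60 cancer cell line panel screen run by the Developmental Therapeutics Program (Division of Cancer Treatment and Diagnosis, National Cancer Institute). Each stereoisomer was given at a single dose of 10 μM. Results are reported as one-dose mean graphs.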

HCT-116 = experiment: Antiproliferative activity against human HCT116 cells at 10 uM incubated for 48 hrs by sulforhodamine B assay; how it was run: as §1
HT-29 = experiment: Antiproliferative activity against human HT-29 cells at 10 uM incubated for 48 hrs by sulforhodamine B assay; how it was run: as §1
MCF7 = experiment: Antiproliferative activity against human MCF7 cells at 10 uM incubated for 48 hrs by sulforhodamine B assay; how it was run: as §1
SF-539 = experiment: Antiproliferative activity against human SF539 cells at 10 uM incubated for 48 hrs by sulforhodamine B assay; how it was run: as §1
T47D = experiment: Antiproliferative activity against human T47D cells at 10 uM incubated for 48 hrs by sulforhodamine B assay; how it was run: as §2
MDA-MB-435 = experiment: Antiproliferative activity against human MDA-MB-435 cells at 10 uM incubated for 48 hrs by sulforhodamine B assay; how it was run: as §1
M14 = experiment: Antiproliferative activity against human M14 cells at 10 uM incubated for 48 hrs by sulforhodamine B assay; how it was run: as §1
SK-MEL-28 = experiment: Antiproliferative activity against human SK-MEL-28 cells at 10 uM incubated for 48 hrs by sulforhodamine B assay; how it was run: as §1
SF-295 = experiment: Antiproliferative activity against human SF295 cells at 10 uM incubated for 48 hrs by sulforhodamine B assay; how it was run: as §1

With CC(=O)O[C@H](C)[C@H]1O[C@H]2CC(=O)O[C@H]2[C@@H]1O the Activity (RXF 393) was “inactive”, the Activity (ACHN) was “inactive” and the Activity (UO-31) was “inactive”. For the same compound, the Activity (OVCAR-3) was “inactive”, the Activity (UACC-257) was “inactive” and the Activity (HL-60(TB)) was “inactive”. For the same compound, the Activity (HCT-116) was “inactive”, the Activity (HT-29) was “inactive” and the Activity (MCF7) was “inactive”. For the same compound, the Activity (SF-539) was “inactive”, the Activity (T47D) was “inactive” and the Activity (MDA-MB-435) was “inactive”. The Activity (M14) was “inactive”, the Activity (SK-MEL-28) was “inactive” and the Activity (SF-295) was “inactive”.
For O=C1C[C@H]2O[C@H]([C@H](O)c3ccccc3)[C@H](O)[C@H]2O1, the Activity (RXF 393) was “Active”, the Activity (ACHN) was “Active” and the Activity (UO-31) was “Active”. The Activity (OVCAR-3) was “Active”, the Activity (UACC-257) was “Active” and the Activity (HL-60(TB)) was “Active”. The Activity (HCT-116) was “Active”, the Activity (HT-29) was “Active” and the Activity (MCF7) was “Active”. For the same compound, the Activity (SF-539) was “Active”, the Activity (T47D) was “Active” and the Activity (MDA-MB-435) was “Active”. For the same compound, the Activity (M14) was “Active”, the Activity (SK-MEL-28) was “Active” and the Activity (SF-295) was “Active”.
CC(=O)O[C@H](C)[C@@H]1O[C@@H]2CC(=O)O[C@@H]2[C@H]1O was tested, and the Activity (RXF 393) was “inactive”, the Activity (ACHN) was “inactive” and the Activity (UO-31) was “inactive”. The Activity (OVCAR-3) was “inactive”, the Activity (UACC-257) was “inactive” and the Activity (HL-60(TB)) was “inactive”. For the same compound, the Activity (HCT-116) was “inactive”, the Activity (HT-29) was “inactive” and the Activity (MCF7) was “inactive”. The Activity (SF-539) was “inactive”, the Activity (T47D) was “inactive” and the Activity (MDA-MB-435) was “inactive”. For the same compound, the Activity (M14) was “inactive”, the Activity (SK-MEL-28) was “inactive” and the Activity (SF-295) was “inactive”.
With O=C(/C=C/c1ccccc1)O[C@H](c1ccccc1)[C@@H]1O[C@@H]2CC(=O)O[C@@H]2[C@H]1O the Activity (RXF 393) was “Active”, the Activity (ACHN) was “Active” and the Activity (UO-31) was “Active”. The Activity (OVCAR-3) was “Active”, the Activity (UACC-257) was “Active” and the Activity (HL-60(TB)) was “Active”. The Activity (HCT-116) was “Active”, the Activity (HT-29) was “Active” and the Activity (MCF7) was “Active”. The Activity (SF-539) was “Active”, the Activity (T47D) was “Active” and the Activity (MDA-MB-435) was “Active”. For the same compound, the Activity (M14) was “Active”, the Activity (SK-MEL-28) was “Active” and the Activity (SF-295) was “Active”.
For CC(=O)O[C@@H](C)[C@H]1O[C@H]2CC(=O)O[C@H]2[C@@H]1O, the Activity (RXF 393) was “inactive”, the Activity (ACHN) was “inactive” and the Activity (UO-31) was “inactive”. For the same compound, the Activity (OVCAR-3) was “inactive”, the Activity (UACC-257) was “inactive” and the Activity (HL-60(TB)) was “inactive”. For the same compound, the Activity (HCT-116) was “inactive”, the Activity (HT-29) was “inactive” and the Activity (MCF7) was “inactive”. The Activity (SF-539) was “inactive”, the Activity (T47D) was “inactive” and the Activity (MDA-MB-435) was “inactive”. For the same compound, the Activity (M14) was “inactive”, the Activity (SK-MEL-28) was “inactive” and the Activity (SF-295) was “inactive”.
For CC(=O)O[C@@H](C)[C@@H]1O[C@@H]2CC(=O)O[C@@H]2[C@H]1O, the Activity (RXF 393) was “inactive”, the Activity (ACHN) was “inactive” and the Activity (UO-31) was “inactive”. The Activity (OVCAR-3) was “inactive”, the Activity (UACC-257) was “inactive” and the Activity (HL-60(TB)) was “inactive”. The Activity (HCT-116) was “inactive”, the Activity (HT-29) was “inactive” and the Activity (MCF7) was “inactive”. The Activity (SF-539) was “inactive”, the Activity (T47D) was “inactive” and the Activity (MDA-MB-435) was “inactive”. For the same compound, the Activity (M14) was “inactive”, the Activity (SK-MEL-28) was “inactive” and the Activity (SF-295) was “inactive”.
With O=C1C[C@H]2O[C@H]([C@@H](O)c3ccccc3)[C@H](O)[C@H]2O1 the Activity (RXF 393) was “Active”, the Activity (ACHN) was “Active” and the Activity (UO-31) was “Active”. The Activity (OVCAR-3) was “Active”, the Activity (UACC-257) was “Active” and the Activity (HL-60(TB)) was “Active”. The Activity (HCT-116) was “Active”, the Activity (HT-29) was “Active” and the Activity (MCF7) was “Active”. The Activity (SF-539) was “Active”, the Activity (T47D) was “Active” and the Activity (MDA-MB-435) was “Active”. The Activity (M14) was “Active”, the Activity (SK-MEL-28) was “Active” and the Activity (SF-295) was “Active”.
